The text below walks through data of ChEMBL document CHEMBL4145532, “Design and synthesis of new potent N,N-bis(arylalkyl)piperazine derivatives as multidrug resistance (MDR) reversing agents” (Eur J Med Chem, 2018).

Calls of active or inactive are those of the source. No cut-off for these calls is given here.

A word on the half-life: it is how long it takes for the measured level to halve. The low end stands for fast loss, the high end for slow loss. As usually defined, the EC50 is the midpoint of the concentration-response curve.

Data set [1] relates to K562. Put plainly: Induction of Rh-123 accumulation in human K562 cells at 1 uM preincubated for 15 mins followed by Rh-123 addition and measured after 30 mins by FACS analysis. It counts as functional, cell-based. In a few lines: (§1)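 Cells (K562/DOX or parental K562) got modulator at 1.0 μM, with 15 min pre-exposure, then were loaded with 5.0 μM rhodamine-123 for 30 min at 37 °C in 5% CO2. After washing, cells sat in Rh-123-free medium with or without modulator for 30 or 60 min efflux. Cells were washed in ice-cold PBS and read by flow cytometry (≥20,000 gated events). MFI ratio is median fluorescence of treated over untreated control.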
For orientation: Flow cytometry measures light scatter and fluorescence of single cells or particles in a stream.

For data set [2], the species on record is Homo sapiens. Put plainly: Inhibition of P-gp in human K562/Dox cells assessed as potentiation of doxorubicin-induced cytotoxicity by measuring ratio of doxorubicin IC50 to doxorubicin IC50 in presence of test compound at 3 uM after 72 hrs by MTT assay. It counts as cell-based. In a few lines:
(§2)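 K562/DOX cells were exposed 72 h to doxorubicin (0.0001–100 μM) with or without modulator at 0.1, 1.0 or 3.0 μM, then read by MTT at 570 nm. Reversal fold is doxorubicin IC50 without modulator divided by IC50 with modulator. Quadruplicate cultures, at least three determinations.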
For orientation: Formazan colour is commonly taken as a measure of viable cells.

The nature of data set [3]: Half life in PBS up to 1 uM by LC-MS/MS analysis. The class given is physicochemical. In outline: (§3)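 Analyte at 1 μM was placed in PBS, pooled human plasma (healthy male volunteers) or Sprague-Dawley male rat plasma. Samples were incubated at 37 °C for 0, 30, 60 and 120 min in triplicate. Internal standard was added, samples were centrifuged, and supernatants were dried and redissolved in 10 mM formic acid water:acetonitrile 80:20. Quantitation was by LC-MS/MS, positive ESI, MRM. Plasma hydrolytic activity was checked with ketoprofen ethyl ester or enalapril.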

Data set [4] concerns K562. Put plainly: Potentiation of doxorubicin-induced cytotoxicity against human K562 cells at 1 uM after 72 hrs by MTT assay. The class given is functional, cell-based. In outline:
(§4)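 Doxorubicin (0.0001–100 μM) was tested alone or combined with modulator at 0.1, 1.0 or 3.0 μM on K562/DOX or parental K562 cells, seeded at 10^4 cells/well. Plates ran 72 h at 37 °C in 5% CO2, followed by 3 h MTT, acidified isopropanol and A570. Doxorubicin IC50 was taken as mean ± SE of at least three determinations with quadruplicate cultures.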

Data set [5] is filed under the species Homo sapiens. Nature of the data set: Inhibition of P-gp in human K562/Dox cells assessed as reduction in Rh-123 efflux by measuring increase in mean fluorescence intensity at 1 uM preincubated for 15 mins followed by Rh-123 addition for 30 mins and subsequent replacement in Rh-123 free medium measured after 30 mins by FACS analysis relative to control. It counts as cell-based. In a few lines: as §1

The nature of data set [6]: Half life in Sprague-Dawley rat plasma up to 1 uM by LC-MS/MS analysis. It counts as ADME, cell-free. In a few lines:
as §3

The nature of data set [7]: Half life in human plasma up to 1 uM by LC-MS/MS analysis. The class given is ADME, cell-free. In a few lines:
as §3

A short description of data set [8]: (§5) Inhibition of P-gp in human K562/Dox cells assessed as potentiation of doxorubicin-induced cytotoxicity after 72 hrs by MTT assay. To be noted: K562, 72 h. It counts as cell-based. In outline: as §4
Data set [9] is filed under the species Homo sapiens. The data set is described as §5. The class given is cell-based. In a few lines: as §4
Data set [10] has as its system K562. Nature of the data set: Inhibition of Rh-123 efflux in human K562 cells at 1 uM preincubated for 15 mins followed by Rh-123 addition for 30 mins and subsequent replacement in Rh-123 free medium measured after 30 to 60 mins by FACS analysis. The class given is functional, cell-based. In outline: as §1
For data set [11], the species on record is Homo sapiens. Nature of the data set: Inhibition of P-gp in human K562/Dox cells assessed as reduction in Rh-123 efflux by measuring mean fluorescence intensity at 1 uM preincubated for 15 mins followed by Rh-123 addition for 30 mins and subsequent replacement in Rh-123 free medium measured after 60 mins by FACS analysis. The class given is cell-based. In outline:
(§6)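 K562/DOX cells pretreated with modulator (1.0 μM) 15 min before loading with 5.0 μM rhodamine 123 for 30 min at 37 °C, 5% CO2. Washed, then held in Rhd 123-free medium with or without modulator for 30 or 60 min. Cells washed in ice-cold PBS and analysed by flow cytometry (≥20,000 gated events). MFI ratio = median fluorescence of treated/untreated control. Mean ± SE, three independent experiments.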

Data set [12] is described as follows: Cytotoxicity against human K562/Dox cells at 0.1 to 3 uM after 72 hrs by MTT assay. The class given is cell-based. In outline: (§7)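 Compounds were given alone at 0.1, 1.0 and 3.0 μM to parental K562 and to P-gp-overexpressing K562/DOX cells. Exponential-phase cells were seeded at 10^4 cells/well and kept 72 h at 37 °C in 5% CO2. MTT was then added for 3 h, formazan was dissolved in acidified isopropanol, and absorbance was read at 570 nm.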

For data set [13], the species on record is Homo sapiens. Put plainly: Inhibition of P-gp in human K562/Dox cells assessed as potentiation of doxorubicin-induced cytotoxicity by measuring ratio of doxorubicin IC50 to doxorubicin IC50 in presence of test compound at 1 uM after 72 hrs by MTT assay. The class given is cell-based. In outline:
as §2

For data set [14], the species on record is Homo sapiens. Put plainly: Inhibition of P-gp in human K562/Dox cells assessed as reduction in Rh-123 efflux by measuring increase in mean fluorescence intensity at 1 uM preincubated for 15 mins followed by Rh-123 addition for 30 mins and subsequent replacement in Rh-123 free medium measured after 60 mins by FACS analysis relative to control. It counts as cell-based. In outline:
as §1

Data set [15] concerns K562. Put plainly: Cytotoxicity against human K562 cells at 0.1 to 3 uM after 72 hrs by MTT assay. The class given is cell-based. As to conditions: k562, 72 h. In outline: as §7
For data set [16], the species on record is Homo sapiens. Put plainly: Inhibition of P-gp in human K562/Dox cells assessed as increase in Rh-123 accumulation at 1 uM preincubated for 15 mins followed by Rh-123 addition measured after 30 to 60 mins by FACS analysis. It counts as cell-based. In outline: as §1
For data set [17], the species on record is Homo sapiens. Put plainly: Inhibition of P-gp in human K562/Dox cells assessed as potentiation of doxorubicin-induced cytotoxicity by measuring ratio of doxorubicin IC50 to doxorubicin IC50 in presence of test compound at 0.1 uM after 72 hrs by MTT assay. It counts as cell-based. In outline:
as §2

The test system of data set [18] is K562. Put plainly: Potentiation of doxorubicin-induced cytotoxicity against human K562 cells at 0.1 to 3 uM after 72 hrs by MTT assay. The class given is functional, cell-based. In outline:
as §4

Data set [19] is filed under the species Homo sapiens. Nature of the data set: Inhibition of P-gp in human K562/Dox cells assessed as reduction in Rh-123 efflux by measuring mean fluorescence intensity at 1 uM preincubated for 15 mins followed by Rh-123 addition for 30 mins and subsequent replacement in Rh-123 free medium measured after 30 mins by FACS analysis. The class given is cell-based. In outline:
as §6

Data set [20] can be described thus: Cytotoxicity against human K562/Dox cells at 3 uM after 72 hrs by MTT assay relative to control. It counts as cell-based. In outline:
as §7

Take `COc1ccc(C(CCCN2CCN(C/C=C/c3cc(OC)c(OC)c(OC)c3)CC2)c2ccc(OC)cc2)cc1`: the outcome in [1], in [4] and in [18] was inactive. The Ratio IC50 in data set [2] is 44; in data set [13], 12.9; in data set [17], 1.9. For the same compound, the half-life in data set [3], in data set [6] and in data set [7] was more than 240 min each time. Besides, the fold change (FC) in data set [5] came to 100; in data set [14] it was 50. Besides, the EC50 in [8] came out at 2700 nM. In addition, the inhibition entry in [9] is “Dose-dependent effect”. Also, the inhibition result in [10] was “inactive”. Further, the Flu intensity in data set [11] turned out to be 49.9; in [19], 108. Moreover, the Activity result in data set [12] and in data set [15] was “Non-Toxic” throughout. Further, the “P-gp inhibition activity call (increase in Rh-123 accumulation)” value in [16] is “Active”.

On to `COc1ccc(C(CCCN2CCN(Cc3cc(OC)c(OC)c(OC)c3)CC2)c2ccc(OC)cc2)cc1`, for which the result in data set [1], in [4] and in [18] was inactive. The Ratio IC50 in data set [2] came out at 73.3; in data set [13], 10.5; in data set [17] it was 1.2. The half-life in data set [3], in data set [6] and in [7] was more than 240 min each time. Besides, the fold change (FC) was found to be 30 in data set [5] and 10 in data set [14]. The EC50 in data set [8] came out at 1900 nM. For the same compound, the inhibition result in data set [9] was “Dose-dependent effect”. For the same compound, the inhibition result in data set [10] is “inactive”. Further, the Flu intensity is 11.1 in [11] and 30 in data set [19]. Moreover, the figures for the Activity result in [15] and in data set [20] were “Non-Toxic” and “<= 30%”, respectively. In addition, the “P-gp inhibition activity call (increase in Rh-123 accumulation)” value in data set [16] is “Active”.

Consider `CCOC(=O)C(C)c1cccc(C(=O)c2ccccc2)c1` (stereo not drawn), for which the half-life in data set [7] came out at 110 min.

As for `CCOC(=O)[C@H](CCc1ccccc1)N[C@@H](C)C(=O)N1CCC[C@H]1C(=O)O`, the half-life in [6] stood at 25 min.

Regarding `COc1ccc(C(CCCN2CCN(CCOc3cc(OC)c(OC)c(OC)c3)CC2)c2ccc(OC)cc2)cc1`, the result in data set [1], in [4] and in [18] was inactive. Also, the results for the Ratio IC50 in [2], in data set [13] and in [17] were 8.8, 4.5 and 2.4, respectively. The half-life in data set [3], in data set [6] and in data set [7] was more than 240 min throughout. The inhibition result in [9] is “Dose-dependent effect”. For the same compound, in data set [10], the inhibition entry is “inactive”. The Flu intensity in data set [11] is 1.4; in [19], 5.5. Further, the Activity result in [12] and in data set [15] was “Non-Toxic” throughout. Moreover, in data set [16], the “P-gp inhibition activity call (increase in Rh-123 accumulation)” value was “Active”.

Turning to `COc1cc(/C=C/CN2CCN(Cc3c4ccccc4cc4ccccc34)CC2)cc(OC)c1OC`, the result in data set [1], in [4] and in data set [18] was inactive. Besides, the values for the Ratio IC50 in data set [2], in data set [13] and in data set [17] were 22, 8.8 and 1.7, respectively. For the same compound, the half-life in data set [3], in data set [6] and in data set [7] was more than 240 min throughout. The inhibition entry in [9] is “Dose-dependent effect”. In data set [10], the inhibition result was “inactive”. For the same compound, the Flu intensity was found to be 2.4 in data set [11] and 7.5 in data set [19]. Also, the Activity entry in data set [12] and in [15] was “Non-Toxic” in each case. Also, the “P-gp inhibition activity call (increase in Rh-123 accumulation)” value in [16] was “Active”.

For `COc1cc2c(cc1OC)CN(CCc1ccc(NC(=O)c3cc(OC)c(OC)cc3NC(=O)c3cnc4ccccc4c3)cc1)CC2`, in [13], the Ratio IC50 turned out to be 31.4.
